Shown are actives, neighbours in structure and some others; about 1.7% of the full set was active somewhere.
TPT1 inh: blocks Candida albicans tRNA 2'-phosphotransferase. inhibition, % at 5 µM. AID 1962. actives 0.81% (n = 300,000). recombinant caTPT1, FP RNA substrate dephosphorylation;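 active = inhibition above the mean of all tested compounds plus 3 SD, set per screening campaign, cut at about 24% in these data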;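 also: plate controls were DMSO alone for no effect and ferristatin control at 100 nM for full effect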
CSN inh: inhibitors of human CSN-mediated cullin deneddylation | AID 651999 | Purified CSN, SCF-Nedd8-OG deneddylation, fluorescence polarization | Q92905 | inhibition, % at 12.5 µM | actives 0.38% (n = 360,000);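 active = pattern-corrected inhibition above about 35%, with an unprinted fluorescence ratio check between 0.5 and 1.5, limit read from the data, passing the limit was not always enough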;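 also: 0% = enzyme with substrate and 100% = substrate without enzyme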
Target sequence (Q92905 whole entry, looked up, one chain of several): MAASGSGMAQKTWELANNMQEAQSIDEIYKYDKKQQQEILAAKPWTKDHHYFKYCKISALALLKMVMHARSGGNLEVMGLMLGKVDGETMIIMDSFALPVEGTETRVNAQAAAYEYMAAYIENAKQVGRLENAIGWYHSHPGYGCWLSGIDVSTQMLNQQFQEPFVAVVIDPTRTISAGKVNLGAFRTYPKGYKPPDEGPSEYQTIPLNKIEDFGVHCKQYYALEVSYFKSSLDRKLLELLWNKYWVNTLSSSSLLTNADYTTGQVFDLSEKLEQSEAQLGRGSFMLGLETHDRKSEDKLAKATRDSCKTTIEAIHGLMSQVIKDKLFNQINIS
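Test system: Human Csn5 produced in HEK293T cells | Compound: 12.5 µM single point | Times: 90 min, room temperature | Signal: Fluorescence polarization readout | Read-out basis: % inhibition of substrate cleavage by Csn5 | Controls: no-enzyme wells high, enzyme-with-substrate wells low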
Rev-erbA mod: modulators of human Rev-erb alpha DNA binding. AID 1259318. P20393. Rev-erbα–FITC-DNA binding, fluorescence polarization, 90 min. actives 0.79% (n = 370,000). activity, % at 10 µM;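 active = activity above about 14%, limit read from the data; passing the limit was not always enough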;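 also: 0% = DMSO wells with 35 nM protein and 100% = DMSO wells with 750 nM protein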
HNF4A DNA FP: change in binding of human HNF4 alpha to DNA; P41235; HNF4a-FITC DNA binding, fluorescence polarization, 1 h; activity change, % at 10 µM; actives 0.3% (n = 360,000); AID 1224865; in the data active = activity change above about 30%, passing the limit was not always enough
Active calls of the source: *; nt = no result given.

SMILES	TPT1 inh	CSN inh	Rev-erbA mod	HNF4A DNA FP
COc1cccc(Oc2cnc(N)nc2-c2ccc(OC)cc2O)c1	-2	-1	12	1
O=C(N/N=C/c1ccncc1)c1cccc(NC(=O)c2ccc(Cl)cc2)c1	-2	78*	-10	12
CCC(=O)N1CCc2cc(Br)c(S(=O)(=O)NC3CCN(Cc4ccccc4)CC3)cc21	nt	nt	0	nt
CC(C)NC(=S)N/N=C/c1sc(N2CCCCC2)nc1-c1cccs1	11	1	3	41*
C(=N\NC1=Nc2cccc3cccc1c23)/c1ccccn1	nt	14	3	54*
Cc1cc(=O)oc2cc(OCC(=O)N/N=C/c3ccccc3O)ccc12	-2	106*	1	2
Cc1c(NC(=O)C2CCCN2S(=O)(=O)c2ccccc2)c(=O)n(-c2ccccc2)n1C (centres undefined)	-1	57*	1	2
COc1cc(-c2cc(-c3ccc(F)cc3)nc(N)c2C#N)ccc1O	-1	-8	5	83*
O=[N+]([O-])c1cccc(/C=N\N2CCN(Cc3ccccc3Cl)CC2)c1	4	-6	-3	42*
O=C(NCc1ccco1)c1cccc2c1C(=O)c1ccc(N3CCC(N4CCCCC4)CC3)cc1S2(=O)=O	nt	39*	-30	53
Cc1cc(C)n2[nH]c(=O)c(N=Nc3ccc(S(N)(=O)=O)cc3)c2n1	-4	-6	12	1
O=C(Nc1ccccc1Cl)O[C@@H]1CC[C@@]23CCCN2C(=O)CCC[C@H]3C1	nt	nt	3	nt
CCOc1ccc(-n2c(SCC(=O)NN=Cc3ccc(C(=O)O)cc3)nnc2-c2cccnc2)cc1	nt	nt	0	nt
O=c1oc(C2(O)CCCCC2)cc2ccccc12	nt	-3	8	0
CCOc1ncccc1C(=O)Nc1cc(S(=O)(=O)N2CCOCC2)ccc1N1CCCC1	2	-3	0	-2
CN1CC=C(c2ccc(C(F)(F)F)cc2)N(c2ccc(Br)cc2)C1=O	nt	nt	-4	nt
CC1(c2nnnn2-c2ccc3c(c2)OCCO3)CCC(=O)N1CCCn1ccnc1 (centres undefined)	nt	102*	-4	-1
Cc1ccccc1NC(=S)Nc1cccc2cnccc12	-1	29	1	3
Nc1nc(-c2ccc(Oc3ccccc3)cc2)c(CC(=O)O)s1	nt	42*	1	11
C=CCCC(=O)N1C[C@@H](CO)[C@@H](NC)C[C@H]1c1ccccc1Br	nt	107*	0	0
COc1ccccc1CCn1cnc(-c2ccc(OC)c(OC)c2)c1CC(C)C	nt	nt	3	nt
Cc1ccc(-c2csc(NC(=O)CCNC(=O)c3ccco3)n2)cc1	0	-2	4	40*
Cc1nn(-c2ccccc2)c2sc(C(=O)N3CCN(C(c4ccccc4)c4ccc(Cl)cc4)CC3)cc12 (centres undefined)	nt	nt	2	nt
COc1ccc(NC(=O)CCc2nnc3ccc(NCc4ccc5c(c4)OCO5)nn23)cc1	-6	36*	-11	3
COc1ccc(C(=O)/C=C/Nc2ccc([N+](=O)[O-])cc2C)cc1OC	12	46*	1	37*
SMILES	TPT1 inh	CSN inh	Rev-erbA mod	HNF4A DNA FP
COCCn1c(SCC(=O)c2c[nH]c3ccccc23)nnc1-c1ccncc1	-1	-6	nt	2
O=C(CSc1ccccc1)Nc1ccc2c(c1)OCCO2	1	-6	-7	3
COC(=O)[C@]12C[C@H](CC(=O)NCC34CC5CC(CC(C5)C3)C4)C(=O)N(Cc3ccccc3)C1=C[C@H](C1CCCC1)O[C@@H]2C	nt	nt	-4	nt
Cc1cc(C)c2nc3sc(=Cc4ccc(-c5ccccc5C(=O)O)o4)c(=O)n3c2c1	nt	142*	-25	72
CC(=O)NCc1ccc(OCCCN2CCC(C(O)(c3ccccc3)c3ccccc3)CC2)cc1	nt	nt	-6	nt
Cc1cc(-c2ccc(N=Nc3c(S(=O)(=O)O)cc4cc(S(=O)(=O)O)cc(N)c4c3O)c(C)c2)ccc1N=Nc1c(S(=O)(=O)O)cc2cc(S(=O)(=O)O)cc(N)c2c1O	80*	nt	nt	nt
O=C(CCl)NCCN1C(=O)S/C(=C\c2cccnc2)C1=O	1	62*	nt	12
COc1ccccc1Cc1c(-c2ccc(C#N)cc2)nc2c(Cl)cc(C(F)(F)F)cn12	nt	46*	nt	61
C[C@@H]1CN([C@@H](C)CO)C(=O)CCCn2cc(nn2)CO[C@H]1CN(C)C(=O)Nc1ccc(F)cc1	nt	nt	4	nt
CC(C)(C)OC(=O)NCc1ccc(NC(=O)c2nc[nH]c2C(=O)NCCCCNC(=O)c2[nH]cnc2C(=O)Nc2ccc(CNC(=O)OC(C)(C)C)cc2)cc1	nt	6	nt	27
CCn1c(SCC(=O)Nc2oc(-c3ccccc3)c(-c3ccccc3)c2C#N)nnc1-c1cc(OC)cc(OC)c1	-2	70*	-16	14
